High-throughput results as filed in PubChem.
Compounds with a hit are over-represented: about 3.9% of the library has one in this group of screens.
tim10-1 inh: inhibits growth of tim10-1 mutant yeast | S. cerevisiae tim10-1 ts strain growth, BacTiter-Glo, 24 h | inhibition, % at 20 µM | 2.2% of 330,000 active;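 active = inhibition of at least 40%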;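 note: mutant grown at 25 °C; 0% = DMSO wells with yeast and 100% = wells holding no yeast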
UPR CHOP act: apoptotic UPR (CHOP) activation; CHO-CHOP luciferase reporter, luminescence; percent of tunicamycin response over DMSO baseline; activation, % at 10 µM; 0.34% of 330,000 active;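 active = at 10 µM dose, activation of 40% or more, normalized to positive control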;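 note: 100% = tunicamycin at 10 µg/mL and 0% = DMSO alone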
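Material: CHO-CHOP cells, stable luciferase reporter of PERK-eIF2a-CHOP signalling; quantity: 500 reporter cells seeded per well; buffer or medium: F12 medium containing 10% fetal bovine serum; compound: one dose, 10 µM in 0.5% DMSO; incubation: 6 h compound treatment, 37 °C; measured by: Steady-Glo luciferase luminescence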
tim23-1 inh: growth inhibitors of tim23-1 mutant yeast; 1.3% of 330,000 active; inhibition, % at 20 µM; S. cerevisiae tim23-1 growth, BacTiter-Glo luminescence, 24 h;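 active = growth inhibition of the mutant yeast at or above 50%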;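 note: temperature-sensitive mutant grown at 25 °C; plate controls were DMSO-treated mutant yeast for no effect and medium wells lacking yeast for full effect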
TIM10 inh: TIM10 yeast growth inhibition | S. cerevisiae TIM10 strain growth, BacTiter-Glo luminescence, 24 h | inhibition, % at 10 µM | 1.4% of 330,000 active;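 active = inhibition of 40% or more at the single tested concentration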;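 note: wild-type TIM10 isogenic control strain grown at permissive 25 °C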
XBP1 UPR activ: activators of adaptive arm of unfolded protein response (XBP1) | CHO-XBP1 luciferase reporter, IRE1-XBP1 UPR activation, luminescence; percent of tunicamycin response, DMSO as zero | activation, % at 20 µM | 0.33% of 330,000 active | AID 463104;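 active = versus positive control, 20 µM dose yields 30% or more activation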;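 note: 100% = tunicamycin at 10 µg/mL and 0% = DMSO only wells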
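assay system = CHO-XBP1 luciferase reporter cells | amount = 1000 cells/well | buffer or medium = F12 plus 10% FBS | compound dosing = single point, 20 µM final compound, 1% DMSO | incubation = 16-18 h cell attachment at 37 °C, then 6 h compound exposure | detection = Steady-Glo luminescence read | controls = tunicamycin 10 µg/mL and vehicle-only wells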
tim23-1 confirm: confirmation of tim23-1 mutant yeast growth inhibitors. shares compounds with tim23-1 inh. S. cerevisiae tim23-1 growth, BacTiter-Glo luminescence, 24 h. inhibition, % at 20 µM. 83% of 4,400 active. AID 463218;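 active = inhibition above about 39% in either of two replicate wells at 20 µM, limit read from the data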;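 note: temperature-sensitive tim23-1 mutant grown at 25 °C; 0% = DMSO wells with yeast and 100% = medium wells without yeast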
Starred values were filed as active, the others as inactive; x = not tested or not shown.

SMILES | tim10-1 inh | UPR CHOP act | tim23-1 inh | TIM10 inh | XBP1 UPR activ | tim23-1 confirm
Cc1ccc(C(=O)NC2=NCCS2)cc1Cl | -21 | 6 | 55* | 15 | -1 | 47*
CN(CC(=O)Nc1ccc(Cl)c(Cl)c1)CC(=O)Nc1ccc2c(c1)OCO2 | 3 | 2 | 1 | 18 | 0 | x
Oc1ccc2ccccc2c1/C=N/c1nccs1 | 25 | 0 | 57* | 26 | -2 | 60*
COC(=O)N=Nc1c(O)[nH]c2ccc(Br)cc12 | -39 | 0 | 3 | 14 | 1 | x
COc1ccccc1NC(=O)COC(=O)c1ccc2ccccc2n1 | 23 | 0 | 25 | 2 | 4 | x
CCOC(=O)N1CCN(c2c(N3CCN(c4ccccc4F)CC3)c(=O)c2=O)CC1 | 4 | 5 | -1 | 0 | -1 | x
CC1CCCC(NS(=O)(=O)c2cc(Br)cnc2N)C1C (centres undefined) | 38 | 19 | 55* | 28 | -3 | 45*
CCCCN(C(=O)c1ccc2c(c1)OCCO2)c1c(N)n(CCCC)c(=O)[nH]c1=O | 27 | 0 | 59* | 14 | 1 | 57*
CC1(C)CC(=O)C(N=Nc2cccnc2)=C(O)C1 | 8 | 3 | 52* | 5 | 2 | 23
COc1ccc(N2CC(O)=C(c3nc(-c4ccccc4)cs3)C2=N)cc1 | -5 | 0 | -13 | -4 | -3 | x
COc1ccc2[nH]c(C)cc(=O)c2c1 | -1 | -3 | -1 | -10 | 1 | x
Cn1c(N2CCOCC2)nc2c1c(=O)n(Cc1ccc(Cl)c(Cl)c1)c(=O)n2C | 37 | -3 | 55* | 15 | 1 | 38
C[C@@H]1C=CC(=O)O[C@@H]1c1ccc(C(F)(F)F)cc1 | 39 | 5 | 57* | 29 | 4 | 37
O=C(N/N=C/c1cc(Cl)cc(Cl)c1O)c1ccncc1 | 2 | -3 | 54* | 38 | 0 | 62*
O=C1C=C(c2ccc3[nH]ccc3c2)C[C@@H](c2ccc(F)cc2)C1 | 39 | 1 | 53* | 25 | 0 | 50*
N#CCSc1ccccc1NC(=O)CN1C(=O)C2CC=CCC2C1=O (centres undefined) | -2 | 1 | 5 | -1 | -1 | x
Cc1ccc(C(=O)N2C(=O)C(c3ccccc3)Oc3ccccc32)cc1 (centres undefined) | 38 | 1 | 69* | 33 | -3 | 53*
CC1=C(/C=C/C(C)=N\NC(=O)c2ccncc2)C(C)(C)CCC1 | 23 | -1 | 15 | 9 | -2 | x
Cn1c(SCC(=O)NCC2CCCO2)nnc1-c1ccc(Cl)cc1 (centres undefined) | -11 | -2 | 2 | -1 | -3 | x
CC(C)(C)C(=O)N1CCN(c2ncnc3scc(-c4ccccc4)c23)CC1 | 31 | -1 | 51* | 26 | -4 | 29
CC(C)OCCCNC(=O)C1CC(=O)N(CCc2ccccc2)C1 (centres undefined) | 15 | 1 | 16 | -12 | -2 | x
CCSc1nnc(NC(=O)c2nn(C(C)C)c(=O)c3ccccc23)s1 | 32 | -1 | 57* | 23 | 1 | 37*
CC(C)C(NC(=O)c1ccc(F)cc1)C(=O)N1CCN(c2ccccn2)CC1 (centres undefined) | 9 | -2 | 20 | 9 | -3 | x
Cc1cccc(Nc2ncnc3ccc(Br)cc23)c1 | 39 | 0 | 45 | 29 | -1 | x
Cc1cccc(S(=O)(=O)Nc2nc3ccccc3nc2OC(C)C)c1 | 28 | 1 | 53* | 39 | 1 | 49*
SMILES | tim10-1 inh | UPR CHOP act | tim23-1 inh | TIM10 inh | XBP1 UPR activ | tim23-1 confirm
Cc1ccccc1-c1nc(CS(=O)(=O)CC(=O)NC2CC2)c(C)o1 | -5 | -1 | -5 | -7 | -3 | x
CC1(C)CC(=O)C(N=Nc2ccc3ncsc3c2)=C(O)C1 | 2 | 5 | 60* | 14 | -1 | 30
Oc1ccc2ccccc2c1C=Nc1ccccc1Br | 21 | -3 | 53* | 26 | -4 | 51*
Cc1cc(C)cc(NC(=O)c2cccc3c2C(=O)N(C2CCCCC2)C3)c1 | 13 | 2 | 9 | 1 | 2 | x
O=c1c(Cl)nc2cc(Cl)ccc2n1CCNc1ncc(C(F)(F)F)cc1Cl | 21 | -12 | 62* | -18 | -9 | 8
O=C(N/N=C/c1ccc2cccc(OCc3ccccc3)c2n1)c1ccc(Cl)cc1 | 9 | -1 | 0 | 17 | 1 | x
CCc1cc2c(NC(Cc3ccccc3)C(=O)O)nc(C)nc2s1 (centres undefined) | -3 | 1 | 2 | 16 | -1 | x
Cc1cc(NC(=O)CSc2nc3ccccc3[nH]2)n(-c2ccccc2)n1 | 13 | -1 | -2 | 0 | -1 | x
CCn1c2c(c(=N)c3c1CCC3)CCC2 | 2 | 1 | 9 | -6 | 2 | x
CCOc1ccc(NC(=O)COC(=O)Cn2cnc3ccccc32)cc1 | 1 | -1 | 8 | 2 | -4 | x
COc1ccc(N2CCN(C(=O)COC(=O)CCOc3ccc(C(C)(C)C)cc3)CC2)cc1 | 5 | 0 | -4 | -1 | -3 | x
O=C(NC(=S)NCc1ccco1)c1cccc(Cl)c1 | 17 | 3 | 57* | 4 | 0 | 47*
Cc1cc(NC(=O)c2c(F)cccc2F)n(-c2nc3ccccc3[nH]2)n1 | 25 | 5 | 43 | 14 | 5 | x
O=C(/C=C/c1ccccc1)NCCc1c[nH]c2ccccc12 | -11 | 1 | 59* | 19 | -4 | 60*
Oc1ccc(Br)cc1CNc1cnc2ccccc2c1 | 19 | 2 | 76* | 27 | -1 | 68*
OC(c1ccccc1)(C1CCCCC1)C(CN1CCOCC1)c1ccccc1 (centres undefined) | 18 | 0 | 50* | 27 | 3 | 31
Cc1c(C2(O)CCCCC2)[nH]c2cnccc12 | -3 | 2 | 11 | 1 | 0 | x
CCn1cnc2cc(NCc3ccc(Br)cc3)ccc21 | 19 | 8 | 53* | 20 | -1 | 66*
O=C1c2ccccc2NC(c2ccc(-c3ccc(C(F)(F)F)cc3)o2)N1O (centres undefined) | -14 | -1 | 65* | 8 | 1 | 59*
CCC(=O)CN(Cc1cc(OC)ccc1OC)S(=O)(=O)c1ccccc1Br | 28 | 3 | 58* | 2 | 2 | 26
CCc1nnc(NC(=O)CSc2nc3c(cc2C#N)CCC3)s1 | 6 | 3 | 94* | -9 | 1 | 5
Cc1ccc(C(=O)Nc2nc(COc3ccccc3)cs2)s1 | -65 | 1 | 52* | -2 | 2 | 38
Cc1cc(NC(=O)c2ccccc2)nc2c1c(=O)oc1ccccc12 | 5 | 1 | 20 | -2 | -5 | x
CCOc1ccccc1N1CCN(C(=S)NC(=O)C23CC4CC(CC(C4)C2)C3)CC1 | 34 | 2 | 51* | 35 | -1 | 31
CCC(C)(C)C1CCc2[nH]nc(C(=O)NCC3CC3)c2C1 (centres undefined) | 40 | 2 | 56* | 35 | 6 | 64*
CC1=C(C)/C(=N\OC(=O)/C=C/c2ccccc2)C=CC1=O | 27 | 2 | 21 | 6 | -9 | x
Cc1ccc(O)c(CNc2cnc3ccccc3c2)c1 | -6 | 6 | 57* | 3 | 0 | 42*
c1ccc(CNc2nc(-c3ccccc3)nc3ccccc23)cc1 | 33 | 0 | 56* | 21 | 0 | 24
